Broadly, the IC50 is the concentration needed to halve the response being measured.

This is an account of results in ChEMBL document CHEMBL3994580, “A novel class of α-glucosidase and HMG-CoA reductase inhibitors from Ganoderma leucocontextum and the anti-diabetic properties of ganomycin I in KK-Ay mice” (Eur J Med Chem, 2017).

Series [1] has as its system Mus musculus. The series can be described thus: Antidiabetic activity in KK-Ay diabetic mouse model assessed as reduction in blood glucose level after 4 hrs fasting at 10 mg/kg/day administered via oral gavage once daily measured on day 3 post dose. Type of series: functional, organism-based. The method, boiled down: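 KK-Ay mice on high-fat diet, gavaged once daily (1 or 5 mg/kg; rosiglitazone 10 mg/kg). Blood glucose monitored sequentially after 4 h fasting. Mean ± SEM, n = 8, compared with the KK-Ay model group.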

Series [2] relates to Mus musculus. The series can be described thus: Hypoglycemic activity in KK-Ay diabetic mouse model assessed as increase in liver hepatic glycogen level at 10 mg/kg/day administered via oral gavage once daily for 4 weeks. Type of series: functional, organism-based.
Series [3] has as its system Mus musculus. The series can be described thus: Antidiabetic activity in KK-Ay diabetic mouse model assessed as reduction in free diet blood glucose level at 10 mg/kg/day administered via oral gavage once daily measured on day 3 post dose. Type of series: functional, organism-based. The method, boiled down: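 Non-fasted (free diet) blood glucose was tracked serially in high-fat-fed KK-Ay mice given daily gavage doses (1 or 5 mg/kg; rosiglitazone 10 mg/kg). Mean ± SEM, n = 8.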

For series [4], the system named is Mus musculus. The series can be described thus: Effect on serum AST level in KK-Ay diabetic mouse model at 10 mg/kg/day administered via oral gavage once daily for 21 days. The class given is functional, organism-based. The method, boiled down: (§1)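 Male KK-Ay mice (8 weeks old) on high-fat diet with water ad libitum, dosed by gavage once daily for 21 days (1 or 5 mg/kg test; rosiglitazone 10 mg/kg); female C57BL/6J mice as normal controls. Blood collected at study end. Serum lipids, insulin and glucose measured per cited method. ISI calculated from fasting blood glucose and fasting insulin. Mean ± SEM, n = 7-8.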

The test system of series [5] is Mus musculus. Briefly: Decrease in size of adipocytes in abdominal white adipose tissue in KK-Ay diabetic mouse model at 10 mg/kg/day administered via oral gavage once daily for 21 days by haematoxylin and eosin staining based microscopic or morphometric method. Type of series: functional, organism-based. The method, boiled down:
(§2)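 At study end, liver and abdominal white adipose tissue were fixed in 10% formaldehyde PBS (pH 7.4), paraffin-embedded, sectioned and stained with haematoxylin/eosin. Sections were assessed by microscopy or morphometry at 20×.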

Series [6] concerns Mus musculus. Briefly: Toxicity in KK-Ay diabetic mouse model assessed as changes in body weight at 10 mg/kg/day administered via oral gavage once daily for 21 days measured every 3 days during compound dosing. The class given is organism-based. Conditions: in vivo. The method, boiled down: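 In high-fat-fed KK-Ay mice gavaged once daily for 21 days, individual body weight and cage food consumption were recorded every 3 days. Mean ± SEM, n = 8.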

Series [7] deals with Mus musculus. The series can be described thus: Antidiabetic activity in KK-Ay diabetic mouse model assessed as reduction in blood glucose level at 10 mg/kg/day administered via oral gavage once daily for 21 days measured at 30 to 60 mins post glucose challenge by oral glucose tolerance test. Type of series: functional, organism-based. The method, boiled down: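 OGTT on day 21 of daily gavage dosing in KK-Ay mice. Blood glucose read at time points including 30 and 60 min, and the AUC was calculated. Mean ± SEM, n = 8.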

Series [8] concerns Mus musculus. Briefly: Antidiabetic activity in KK-Ay diabetic mouse model assessed as reduction in HbA1C level at 10 mg/kg/day administered via oral gavage once daily for 21 days. Type of series: functional, organism-based.
In series [9] the test system is Mus musculus. The series can be described thus: Decrease in lipid droplet accumulation in liver in KK-Ay diabetic mouse model at 10 mg/kg/day administered via oral gavage once daily for 21 days by haematoxylin and eosin staining based microscopic or morphometric method. The class given is functional, organism-based. The method, boiled down:
as §2

Series [10] deals with Mus musculus. The series can be described thus: Antidiabetic activity in KK-Ay diabetic mouse model assessed as reduction in serum insulin level at 10 mg/kg/day administered via oral gavage once daily for 21 days. Type of series: functional, organism-based. The method, boiled down:
as §1

For series [11], the system named is Mus musculus. The series can be described thus: Hypolipidemic activity in KK-Ay diabetic mouse model assessed as reduction in serum triglyceride level at 10 mg/kg/day administered via oral gavage once daily for 21 days. The class given is functional, organism-based. The method, boiled down: as §1
In series [12] the test system is Mus musculus. Briefly: Antidiabetic activity in KK-Ay diabetic mouse model assessed as reduction in blood glucose level at 10 mg/kg/day administered via oral gavage once daily measured on day 19 at 30 to 60 mins post insulin challenge by insulin tolerance test. The class given is functional, organism-based. The method, boiled down:
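ITT on day 19 of treatment: after 4 h fasting, insulin 0.6 U·kg-1 given intraperitoneally. Glycaemia was sampled from the tail tip before and at set times after injection, and the AUC was computed. Mean ± SEM, n = 8.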

Series [13] has as its system Mus musculus. The series can be described thus: Hypolipidemic activity in KK-Ay diabetic mouse model assessed as reduction in serum NEFA level at 10 mg/kg/day administered via oral gavage once daily for 21 days. The class given is functional, organism-based. The method, boiled down:
as §1

The test system of series [14] is Mus musculus. The series can be described thus: Hypolipidemic activity in KK-Ay diabetic mouse model assessed as reduction in serum total cholesterol level at 10 mg/kg/day administered via oral gavage once daily for 21 days. The class given is functional, organism-based. The method, boiled down: as §1
Series [15] relates to Mus musculus. The series can be described thus: Decrease in hepatocyte hypertrophy in KK-Ay diabetic mouse model at 10 mg/kg/day administered via oral gavage once daily for 21 days by haematoxylin and eosin staining based microscopic or morphometric method. The class given is functional, organism-based. The method, boiled down:
as §2

For series [16], the system named is Mus musculus. The series can be described thus: Antidiabetic activity in KK-Ay diabetic mouse model assessed as increase in insulin sensitivity index at 10 mg/kg/day administered via oral gavage once daily for 21 days. Type of series: functional, organism-based. The method, boiled down: as §1
Series [17] is described as follows: Inhibition of baker's yeast alpha-glucosidase using p-nitrophenyl alpha-D-glucopyranoside as substrate preincubated for 10 mins followed by substrate addition measured for 15 mins. Details: species or system Saccharomyces cerevisiae. The method, boiled down:
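Baker's yeast α-glucosidase with pNPG, read at 405 nm. Control contained phosphate buffer in place of compound, and blank contained buffer in place of enzyme.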

In the next series the test system is Saccharomyces cerevisiae. Briefly: Non-competitive inhibition of baker's yeast alpha-glucosidase using varying levels of p-nitrophenyl alpha-D-glucopyranoside as substrate preincubated for 10 mins followed by substrate addition measured for 15 mins by Lineweaver-Burk plot analysis. The method, boiled down: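 Kinetics with inhibitor at 0.3 to 1 μM against α-glucosidase. pNPG at 2, 4, 6 and 8 μM. Initial velocities measured with and without inhibitor, and inhibition type assigned from Michaelis-Menten and Lineweaver-Burk plots.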

Series [18] is described as follows: Inhibition of maltase in rat small intestinal mucosa assessed as reduction in glucose production using maltose as substrate measured after 40 mins by glucose oxidase assay. The method, boiled down:
(§3)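 Rat small intestinal mucosa enzyme. Compound in DMSO mixed with substrate (maltose, sucrose or pNPG) and enzyme in 0.1 M phosphate buffer pH 6.9, incubated 40 min. Glucose released measured by glucose oxidase kit at 550 nm. Blank lacked enzyme, control lacked compound. Percent inhibition calculated from blank-corrected OD.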

For series [19], the target named is T1, 3-hydroxy-3-methylglutaryl-coenzyme A reductase (Sus scrofa, UniProt Q1W675).
T1 sequence (Q1W675 whole entry): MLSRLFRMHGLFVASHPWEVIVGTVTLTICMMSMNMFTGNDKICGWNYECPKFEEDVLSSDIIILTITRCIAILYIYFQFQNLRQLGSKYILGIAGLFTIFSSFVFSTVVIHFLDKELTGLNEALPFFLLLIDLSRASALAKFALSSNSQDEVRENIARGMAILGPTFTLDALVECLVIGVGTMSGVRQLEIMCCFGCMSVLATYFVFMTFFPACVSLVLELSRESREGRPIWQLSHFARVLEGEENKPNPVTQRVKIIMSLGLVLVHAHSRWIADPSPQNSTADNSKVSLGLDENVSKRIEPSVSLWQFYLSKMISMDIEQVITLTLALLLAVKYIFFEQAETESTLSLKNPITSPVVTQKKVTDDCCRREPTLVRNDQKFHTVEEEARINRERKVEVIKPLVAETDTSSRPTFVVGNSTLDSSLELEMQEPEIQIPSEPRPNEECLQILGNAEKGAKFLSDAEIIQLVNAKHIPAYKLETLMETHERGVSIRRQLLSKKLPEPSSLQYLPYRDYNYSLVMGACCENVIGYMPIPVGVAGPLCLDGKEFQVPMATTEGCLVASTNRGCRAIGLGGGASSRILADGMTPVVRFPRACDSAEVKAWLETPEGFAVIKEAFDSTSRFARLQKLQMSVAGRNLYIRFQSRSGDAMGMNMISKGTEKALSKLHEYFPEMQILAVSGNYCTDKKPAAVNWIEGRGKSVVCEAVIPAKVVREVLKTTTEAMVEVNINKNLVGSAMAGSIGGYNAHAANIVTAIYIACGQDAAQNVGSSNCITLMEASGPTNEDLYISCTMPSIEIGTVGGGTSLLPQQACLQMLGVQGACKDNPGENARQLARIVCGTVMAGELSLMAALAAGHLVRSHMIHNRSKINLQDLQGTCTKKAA
Briefly: (§4) Inhibition of HMG-CoA reductase in pig liver microsomes using HMG-CoA as substrate preincubated for 5 mins followed by NADPH addition measured after 15 mins by colorimetric method. The method, boiled down: (§5)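 HMG-CoA reductase activity followed by absorbance at 340 nm. Blank had potassium phosphate buffer instead of enzyme, and control had buffer instead of compound. Percent inhibition calculated from blank-corrected OD.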
For orientation: Liver microsomes are a subcellular fraction often used to study metabolism.

For series [20], the target named is T2, 3-hydroxy-3-methylglutaryl-coenzyme A reductase (Sus scrofa) (UniProt Q1W675).
T2 sequence (whole entry): T1 sequence (Q1W675 whole entry)
The series is described as §4. The method, boiled down:
as §5

The target of series [21] is Sucrase-isomaltase, intestinal (Rattus norvegicus, UniProt P23739). Briefly: Inhibition of sucrase in rat small intestinal mucosa assessed as reduction in glucose production using sucrose as substrate measured after 40 mins by glucose oxidase assay. The method, boiled down: as §3
Sucrase-isomaltase, intestinal, sequence (P23739 1-1013 limits assumed): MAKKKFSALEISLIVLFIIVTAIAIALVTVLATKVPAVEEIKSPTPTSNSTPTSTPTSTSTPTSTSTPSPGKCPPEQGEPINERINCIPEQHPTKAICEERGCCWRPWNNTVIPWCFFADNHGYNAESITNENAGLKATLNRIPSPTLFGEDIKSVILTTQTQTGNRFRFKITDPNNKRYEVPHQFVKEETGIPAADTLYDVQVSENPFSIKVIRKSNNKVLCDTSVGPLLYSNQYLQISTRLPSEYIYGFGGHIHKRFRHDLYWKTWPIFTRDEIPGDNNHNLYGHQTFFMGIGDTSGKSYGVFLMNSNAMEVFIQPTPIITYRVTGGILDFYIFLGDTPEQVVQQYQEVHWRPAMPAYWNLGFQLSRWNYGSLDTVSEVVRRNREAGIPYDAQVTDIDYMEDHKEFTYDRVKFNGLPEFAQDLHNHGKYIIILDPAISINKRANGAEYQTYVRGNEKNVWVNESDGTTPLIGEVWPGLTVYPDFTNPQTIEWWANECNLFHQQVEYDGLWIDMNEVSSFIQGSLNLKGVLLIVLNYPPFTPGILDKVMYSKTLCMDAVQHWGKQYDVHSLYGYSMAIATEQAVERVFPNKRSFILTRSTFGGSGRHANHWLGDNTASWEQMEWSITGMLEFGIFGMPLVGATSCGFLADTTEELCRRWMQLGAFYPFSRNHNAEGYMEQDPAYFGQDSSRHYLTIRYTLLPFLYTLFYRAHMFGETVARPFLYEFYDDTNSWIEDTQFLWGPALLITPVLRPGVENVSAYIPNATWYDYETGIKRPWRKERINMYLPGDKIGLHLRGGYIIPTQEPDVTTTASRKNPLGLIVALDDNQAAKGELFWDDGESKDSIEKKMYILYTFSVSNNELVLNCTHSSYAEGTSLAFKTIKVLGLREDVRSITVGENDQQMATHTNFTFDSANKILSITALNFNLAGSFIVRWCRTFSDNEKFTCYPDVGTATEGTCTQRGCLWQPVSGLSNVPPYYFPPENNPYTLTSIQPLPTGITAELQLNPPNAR
Sucrase-isomaltase, intestinal, sequence (P23739 1014-1841 limits assumed): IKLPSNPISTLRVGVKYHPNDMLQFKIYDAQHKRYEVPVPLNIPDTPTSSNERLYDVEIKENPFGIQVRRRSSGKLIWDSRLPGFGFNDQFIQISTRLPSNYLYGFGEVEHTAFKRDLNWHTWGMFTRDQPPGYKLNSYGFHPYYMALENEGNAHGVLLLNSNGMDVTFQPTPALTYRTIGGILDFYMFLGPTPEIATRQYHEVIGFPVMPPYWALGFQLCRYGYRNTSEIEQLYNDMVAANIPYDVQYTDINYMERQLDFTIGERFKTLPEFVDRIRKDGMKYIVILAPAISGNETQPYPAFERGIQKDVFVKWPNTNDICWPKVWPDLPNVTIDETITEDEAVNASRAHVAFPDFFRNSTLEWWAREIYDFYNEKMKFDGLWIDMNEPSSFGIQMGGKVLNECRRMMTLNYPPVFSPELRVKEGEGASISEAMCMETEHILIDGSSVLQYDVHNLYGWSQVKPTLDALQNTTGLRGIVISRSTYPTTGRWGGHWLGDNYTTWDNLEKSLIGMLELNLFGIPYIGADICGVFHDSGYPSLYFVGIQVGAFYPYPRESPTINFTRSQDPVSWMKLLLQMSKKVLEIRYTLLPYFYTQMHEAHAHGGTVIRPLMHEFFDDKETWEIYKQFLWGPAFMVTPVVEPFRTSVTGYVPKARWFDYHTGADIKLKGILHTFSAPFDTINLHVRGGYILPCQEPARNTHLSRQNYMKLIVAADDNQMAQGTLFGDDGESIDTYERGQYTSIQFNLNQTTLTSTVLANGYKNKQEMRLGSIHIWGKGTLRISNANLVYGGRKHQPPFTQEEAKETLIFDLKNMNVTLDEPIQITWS
A short description of series [22]: Inhibition of alpha-glucosidase in rat small intestinal mucosa assessed as reduction in glucose production using p-nitrophenyl alpha-D-glucopyranoside as substrate measured after 40 mins by glucose oxidase assay. The method, boiled down: as §3

The source made the active and inactive calls. No cut-off for these calls is given here.

In the case of `CN(CCOc1ccc(CC2SC(=O)NC2=O)cc1)c1ccccn1` (stereo unspecified) [ROSIGLITAZONE], the result in the series on Mus musculus [1], with Mus musculus [3], with Mus musculus [5], in the series on Mus musculus [7], with Mus musculus [8] and with Mus musculus [10] was Active. Moreover, the outcome with Mus musculus [11], in the series with Mus musculus [12], in the series with Mus musculus [13], in the series with Mus musculus [14] and in the series on Mus musculus [16] was Active. Moreover, the outcome with Mus musculus [2], with Mus musculus [4], with Mus musculus [9] and with Mus musculus [15] was inactive. In addition, the Activity result in the series on Mus musculus [6] was “Toxic”.

Turning to `COC1(c2cc(O)ccc2O)C=C(CC/C=C(\C)CC/C=C(\C)C=O)C(=O)O1` (stereo unspecified), the IC50 in series [17] is 10.2 µM; in series [18], 23.8 µM; in [19] it was 56.9 µM; in series [21], more than 100 µM; in series [22] it was 15.8 µM. For the same compound, the inhibition result with Saccharomyces cerevisiae was “Active”. Moreover, the inhibition result in [20] was “Dose-dependent effect”.

As for `CC(C)=CCC/C(C)=C/CC/C(=C/C(=O)c1cc(O)ccc1O)C(=O)O`, the IC50 in [17] is 3.2 µM; in [18], 18.1 µM; in [19] it was 45.2 µM; in series [21] it was more than 100 µM; in series [22], 6.4 µM. In the series with Saccharomyces cerevisiae, the inhibition result is “Active”. Also, in series [20], the inhibition result is “Dose-dependent effect”.

Turning to `C/C1=C/CC/C(=C/Cc2cc(O)ccc2O)C(=O)OC(C)(C)[C@H](O)CC1`, the IC50 in series [17] was 6.3 µM; in series [18] it was 45.8 µM; in series [19], more than 100 µM; in series [21], more than 100 µM; in series [22] it was 3.6 µM. Also, the inhibition entry with Saccharomyces cerevisiae is “Active”.

Consider `C[C@H]1O[C@H](O[C@H]2[C@H](O)[C@@H](O)[C@@H](O[C@H]3[C@H](O)[C@@H](O)C(O)O[C@@H]3CO)O[C@@H]2CO)[C@H](O)[C@@H](O)[C@@H]1N[C@H]1C=C(CO)[C@@H](O)[C@H](O)[C@H]1O` (stereo partly specified) [ACARBOSE], for which the IC50 in series [17] is 273 µM.

Regarding `CC(C)=CCC/C(C)=C/CCC(CC(=O)c1cc(O)ccc1O)C(=O)O` (stereo unspecified) [FORNICIN C], the IC50 in series [17] is 32.1 µM; in series [18] it was 46.2 µM; in series [19], more than 100 µM; in series [21], more than 100 µM; in series [22], 61.2 µM. Moreover, the inhibition entry in the series on Saccharomyces cerevisiae is “Active”.

On to `CC(C)=CCC/C(C)=C/CC/C(=C\Cc1cc(O)ccc1O)C(=O)O`, for which the IC50 in [17], in series [18], in series [19], in series [21] and in series [22] was more than 100 µM each time.

Regarding `C/C(C=O)=C\CC/C(C)=C/CCC1=C[C@H](c2cc(O)ccc2O)OC1=O`, the IC50 in series [17] is 12.7 µM; in series [18] it was 80.1 µM; in series [19], more than 100 µM; in [21] it was more than 100 µM; in [22], 15.8 µM. The inhibition result in the series with Saccharomyces cerevisiae is “Active”.

With `CC(C)=CCC/C(C)=C/CC/C(=C/Cc1cc(O)ccc1O)C(=O)O` [GANOMYCIN B], the IC50 in series [17] was determined as 1.6 µM; in [18], 17.8 µM; in series [19], 29.3 µM; in [21], 35.5 µM; in series [22], 5.9 µM. The inhibition result in the series on Saccharomyces cerevisiae was “Active”. Besides, in series [20], the inhibition entry is “Dose-dependent effect”.
